A selection: hits, their analogues and other compounds. The true share with any hit is near 1.9%.
SUMO1-SIM PPI – alters human SUMO1 binding to SIM partners; P63165; SUMO1 binding to a labelled peptide, TR-FRET, 1 h; inhibition, % at 20 µM; actives 0.33% (n = 360,000); AID 602429; in the data active = inhibition above about 37%
Target sequence (P63165 whole entry, looked up): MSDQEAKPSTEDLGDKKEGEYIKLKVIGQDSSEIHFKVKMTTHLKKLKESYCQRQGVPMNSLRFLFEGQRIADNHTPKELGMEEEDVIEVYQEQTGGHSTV
STEP block – inhibitors of human striatal-enriched phosphatase STEP. inhibition, % at 20 µM. actives 0.25% (n = 360,000). recombinant STEP, OMFP fluorogenic substrate, fluorescence;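 active = inhibition at 20 µM, scaled per plate between control wells, above about 37%, limit read from the data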;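 also: 0% = DMSO with enzyme and substrate and 100% = substrate only without enzyme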
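Material: STEP (striatal-enriched tyrosine phosphatase) enzyme, cell-free; Compound dosing: 20 µM single dose in 1% DMSO; Technique: fluorescence read at 480 nm ex / 540 nm em; Times: reaction 20 min, ambient temperature; Medium: 50 mM Bis-Tris pH 6.0 with 2.5 mM DTT and 0.005% Tween 20; Also added: OMFP at 25 µM.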
Scp1 inh – blocks human Scp-1 phosphatase activity | Q9GZU7 | Recombinant Scp1, phosphopeptide, malachite green phosphate absorbance | inhibition, % at 20 µM | actives 0.88% (n = 340,000) | AID 493091;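 active = inhibition above about 50% at 20 µM, limit read from the data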;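 also: plate controls were DMSO wells with enzyme for no effect and wells lacking enzyme for full effect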
Target sequence (Q9GZU7 76-261 limits assumed): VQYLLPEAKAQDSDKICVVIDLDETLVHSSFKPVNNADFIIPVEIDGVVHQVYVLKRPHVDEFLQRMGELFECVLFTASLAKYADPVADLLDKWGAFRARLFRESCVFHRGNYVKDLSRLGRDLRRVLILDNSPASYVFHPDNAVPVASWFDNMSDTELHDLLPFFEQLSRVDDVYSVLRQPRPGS
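Test system – truncated SCP-1 phosphatase (76-261aa) · Reagent – Phosphorylated 17-residue peptide substrate · Incubation – 45 min room-temperature reaction, 5 min colour, 30 min stabiliser · Detection – colorimetric phosphate reagent with accelerator and stabiliser, absorbance at 630 nm · Measure – % inhibition at 20 µM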
DNMT1 block – blocks human DNA methyltransferase DNMT1 | actives 0.83% (n = 360,000) | inhibition (reported as % activation of signal), % at 10 µM | P26358 | DNMT1 molecular beacon, Hinp1I cleavage, fluorescence; in the data active = inhibition above about 50%
CSN deneddyl inh – CSN deneddylation inhibition; actives 0.38% (n = 360,000); inhibition, % at 12.5 µM; Purified CSN, SCF-Nedd8-OG deneddylation, fluorescence polarization; AID 651999;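 active = pattern-corrected inhibition above about 35%, with an unprinted fluorescence ratio check between 0.5 and 1.5, limit read from the data, passing the limit was not always enough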;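 also: 0% = enzyme with substrate and 100% = substrate without enzyme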
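Assay system: purified human Csn5 enzyme expressed in HEK293T cells; measure: % inhibition; also added: SCFSkp2-Nedd8OG substrate at 10 nM final; technique: fluorescence polarization; times: reaction 90 min, room temperature; medium: Tris buffer pH 7.5, NaCl, DTT, Tween-20, trehalose, ovalbumin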
LMPTP inh – LMPTP (human) inhibition; P24666; recombinant LMPTP-A, OMFP fluorogenic substrate, fluorescence intensity; inhibition, % at 20 µM; actives 0.22% (n = 360,000); AID 651560;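 active = compounds that cut the enzyme signal by at least half of the control window in the single-dose screen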;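 also: plate controls were DMSO wells with enzyme plus substrate for no effect and substrate without enzyme for full effect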
Target sequence (P24666 whole entry, looked up): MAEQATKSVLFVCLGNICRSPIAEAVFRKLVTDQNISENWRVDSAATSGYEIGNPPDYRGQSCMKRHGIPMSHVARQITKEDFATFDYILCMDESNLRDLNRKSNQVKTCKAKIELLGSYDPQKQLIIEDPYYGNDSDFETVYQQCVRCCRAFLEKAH
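Test system – LMPTP-A phosphatase enzyme · Quantity – 0.625 nM LMPTP-A final · Reagent – OMFP substrate, 400 µM final · Dosing – one test concentration per compound, 20 µM, with 3% DMSO overall · Timing – 50 min enzyme reaction at room temperature, protected from light · Detection – fluorescence intensity · Controls – substrate-only low control, DMSO enzyme-plus-substrate high control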
Starred values were filed as active, the others as inactive; / = no result given.

SMILES | SUMO1-SIM PPI | STEP block | Scp1 inh | DNMT1 block | CSN deneddyl inh | LMPTP inh
O=C(CNc1cc(S(=O)(=O)N2CCCC2)ccc1OCC(F)(F)F)Nc1cccc(C(F)(F)F)c1 | -2 | 0 | -7 | -8 | -10 | 1
O=C(CCC(=O)Nc1cccc(Cl)c1)N/N=C/c1cc([N+](=O)[O-])ccc1O | -3 | 2 | 3 | -1 | -9 | 0
CSc1ccc(CCCCCCOC(=O)C(C)(C)C)cc1 | 3 | 5 | -11 | 0 | 1 | 2
CC(=NNC(=S)N1CCCC1)c1ccccn1 | -14 | 9 | / | -3 | 2 | -1
Cc1cc(N/N=C/c2ccccc2O)nc(-c2ccccc2O)n1 | 42* | -1 | -10 | 2 | -2 | -1
Cc1nnc(C)n1N | -2 | 4 | -9 | -1 | -1 | 0
CC(=O)OCC1=C(C(=O)O)N2C(=O)C(NC(=O)c3ccc(F)cc3)C2SC1 (stereo not drawn) | 0 | 0 | 15 | 2 | -2 | 1
CC(C)NC(=O)N(C)C[C@H]1OCCCC[C@@H](C)Oc2ccc(N(C)C)cc2C(=O)N([C@H](C)CO)C[C@@H]1C | 3 | 0 | / | -1 | 3 | 0
Cc1ccc(C(=O)ONc2ccc(N=NC(=O)c3ccccc3O)cc2)cc1 | -1 | 77* | 110* | 30 | -1 | 78*
Nc1nnnn1/N=C/c1ccccc1O | -13 | -1 | -9 | -2 | 4 | -1
O=C(CNC(=S)N(Cc1ccccc1Cl)C1CCCC1)NCCN1CCOCC1 | 4 | 0 | -5 | 0 | -4 | -1
CCC1CCc2c(sc(N)c2C(N)=O)C1 (stereo not drawn) | 47* | 0 | -8 | -7 | 1 | 0
CC[n+]1c(/C=C/c2c[nH]c3ccccc23)ccc2cc(C)ccc21 | / | / | 68* | / | / | /
CCCCC(=O)c1ccc(OC(=O)c2ccc([N+](=O)[O-])cc2)cc1 | -7 | 4 | -10 | 7 | -1 | 0
NC1=C(c2ccc([N+](=O)[O-])cc2)C(=O)CO1 | -23 | 1 | -1 | 1 | 6 | 0
Cc1ccc(-c2nnc(-c3ccc4c(c3)OCO4)o2)cc1 | 68* | -3 | 8 | 8 | 3 | 7
CCNc1nc(NCC)n2c(SCC(=O)Nc3ccc(C)c(C)c3)nnc2n1 | 11 | 1 | 30 | 13 | 2 | 0
CCOc1ccc(NC(=O)c2ccc(CNc3c(N4CCCC4)c(=O)c3=O)cc2)cc1 | 45* | 0 | -2 | 4 | -1 | -1
CCOc1ccc(C(C)C)cc1S(=O)(=O)n1ccnc1C | -4 | 1 | 1 | 0 | 73* | 0
O=C1CC(c2ccc(O)cc2)Oc2cc(O)cc(O)c21 (stereo not drawn) | 4 | -2 | -11 | 2 | -4 | 0
CCOC(=O)c1ccc(NC(=O)c2c(N)n(Cc3ccccc3)c(=O)[nH]c2=O)cc1 | 46* | 0 | -3 | 49 | 5 | -1
COc1ccc2nc(C)cc(SCC(=O)N/N=C/c3c(OC)ccc4ccccc34)c2c1 | 4 | 2 | -5 | 47 | 44* | 42
CCOC(=O)C1=C(CSc2nc(-c3ccccc3)ccc2C#N)OC(N)=C(C#N)C1c1ccccc1 (stereo not drawn) | 10 | -7 | -16 | -14 | 39* | 2
N#C/C(=C/C1=C(N2CCOCC2)C(=C/c2cccc([N+](=O)[O-])c2)/CC1)C(=O)Nc1ccccc1F | -23 | -2 | -3 | -1 | 53* | 11
COc1ccc(N(CC(=O)NCc2ccco2)S(=O)(=O)c2ccc(C)cc2)cc1OC | 5 | 0 | 3 | 2 | 4 | 0
COC(=O)c1ccc2c(c1)C(C)(C)C(/C=C/c1ccc(OC)c(OC)c1OC)=[N+]2C | 0 | -6 | 96* | -1 | 6 | -2
O=c1oc2ccccc2cc1-c1nc2c(s1)CCc1ccccc1-2 | -5 | 0 | -16 | -28 | 1 | 2
Cc1nnc(NC(=O)c2sc3nc(-c4cccs4)cc(C(F)(F)F)c3c2N)s1 | -4 | -23 | -14 | -12 | 106* | 0
O=c1[nH]c2ccc(N=Cc3c(O)ccc4cc(Br)ccc34)cc2[nH]1 | -29 | -4 | 0 | 29 | 42* | 18

High-throughput results deposited in PubChem by Sanford-Burnham Center for Chemical Genomics.
